One test has as its target Focal adhesion kinase 1 (Homo sapiens, UniProt Q05397). Put plainly: Inhibition of human FAK by HTRF assay. On the technique in general: In TR-FRET formats the signal depends on donor and acceptor labels being close together.
Test [1] concerns the target T1, Protein-tyrosine kinase 2-beta (Homo sapiens, UniProt Q14289). Put plainly: Inhibition of human Pyk2 by HTRF assay.
Test [2] can be described thus: Inhibition of Aurora 2.
Test [3] addresses T2, Eukaryotic translation initiation factor 2-alpha kinase 3 (Homo sapiens, UniProt Q9NZJ5).
T2 sequence (Q9NZJ5 whole entry): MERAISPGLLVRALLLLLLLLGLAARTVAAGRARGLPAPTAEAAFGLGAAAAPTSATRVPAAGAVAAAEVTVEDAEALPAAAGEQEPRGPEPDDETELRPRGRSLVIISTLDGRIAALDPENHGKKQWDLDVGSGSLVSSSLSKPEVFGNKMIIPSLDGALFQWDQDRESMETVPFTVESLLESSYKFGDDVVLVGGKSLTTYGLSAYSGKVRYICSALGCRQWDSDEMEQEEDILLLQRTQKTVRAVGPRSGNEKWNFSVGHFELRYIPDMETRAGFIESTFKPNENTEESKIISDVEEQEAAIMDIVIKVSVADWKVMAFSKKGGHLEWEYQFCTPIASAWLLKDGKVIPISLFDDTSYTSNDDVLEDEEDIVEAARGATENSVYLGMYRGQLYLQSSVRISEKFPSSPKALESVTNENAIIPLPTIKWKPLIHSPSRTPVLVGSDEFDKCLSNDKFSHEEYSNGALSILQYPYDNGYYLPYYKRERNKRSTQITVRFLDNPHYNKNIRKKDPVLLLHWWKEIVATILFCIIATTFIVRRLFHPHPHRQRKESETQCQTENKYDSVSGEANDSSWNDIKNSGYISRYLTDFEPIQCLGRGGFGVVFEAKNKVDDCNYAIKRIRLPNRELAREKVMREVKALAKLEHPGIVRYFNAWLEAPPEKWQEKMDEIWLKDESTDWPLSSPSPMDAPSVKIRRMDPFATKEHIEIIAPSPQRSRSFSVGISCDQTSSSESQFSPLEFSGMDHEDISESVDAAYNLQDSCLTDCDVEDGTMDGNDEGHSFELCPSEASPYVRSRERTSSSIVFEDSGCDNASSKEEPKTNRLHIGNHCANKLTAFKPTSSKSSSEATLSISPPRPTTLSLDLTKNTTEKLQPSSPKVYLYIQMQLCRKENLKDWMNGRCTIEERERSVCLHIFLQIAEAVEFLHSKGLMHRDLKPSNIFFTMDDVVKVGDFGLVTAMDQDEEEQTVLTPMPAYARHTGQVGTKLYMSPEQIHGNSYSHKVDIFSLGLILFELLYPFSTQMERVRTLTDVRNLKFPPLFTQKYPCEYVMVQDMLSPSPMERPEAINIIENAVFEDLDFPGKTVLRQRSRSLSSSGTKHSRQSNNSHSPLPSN
Put plainly: Inhibition of PEK.

The target of test [4] is Protein-tyrosine kinase 2-beta (Mus musculus) (UniProt Q9QVP9). Put plainly: Inhibition of mouse Pyk2 in […] cells assessed as increase in calcium level. The test is classed as cell-based. Put shortly:
(§1)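 MC3T3 osteoblast cells were grown with increasing inhibitor concentrations for up to 3 weeks. Alkaline phosphatase, osteocalcin and calcium were measured as osteogenic markers after three weeks in culture, and ALP was also measured at additional time points. EC50 values came from the dose-response. Culture and dosing conditions followed an earlier report.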

Test [5] shares this target. The experiment in a line: (§2) Inhibition of mouse Pyk2 in […] cells assessed as increase in osteocalcin level. It counts as cell-based. A digest of the protocol: as §1
The target of test [6] is T3, Protein-tyrosine kinase 2-beta (Mus musculus, UniProt Q9QVP9). The description is as §2. The test is classed as cell-based. A digest of the protocol:
as §1

Test [7] addresses T1, Protein-tyrosine kinase 2-beta. Put plainly: Inhibition of human PyK2 Y402 autophosphorylation expressed in 293T cells by immunofluorescence assay. It counts as cell-based.
The target in test [8] is Non-receptor tyrosine-protein kinase TYK2 (Homo sapiens, UniProt P29597). The experiment in a line: Inhibition of TYK2.
Test [9] addresses Tyrosine-protein kinase JAK2 (Homo sapiens, UniProt O60674). The experiment in a line: Inhibition of Jak2.
Test [10] deals with Protein-tyrosine kinase 2-beta (Mus musculus) (UniProt Q9QVP9). The experiment in a line: (§3) Inhibition of mouse Pyk2 in […] cells assessed as increase in alkaline phosphatase level. The test is classed as cell-based. Put shortly: as §1
Sequence of Protein-tyrosine kinase 2-beta (Mus musculus) (Q9QVP9 whole entry, looked up): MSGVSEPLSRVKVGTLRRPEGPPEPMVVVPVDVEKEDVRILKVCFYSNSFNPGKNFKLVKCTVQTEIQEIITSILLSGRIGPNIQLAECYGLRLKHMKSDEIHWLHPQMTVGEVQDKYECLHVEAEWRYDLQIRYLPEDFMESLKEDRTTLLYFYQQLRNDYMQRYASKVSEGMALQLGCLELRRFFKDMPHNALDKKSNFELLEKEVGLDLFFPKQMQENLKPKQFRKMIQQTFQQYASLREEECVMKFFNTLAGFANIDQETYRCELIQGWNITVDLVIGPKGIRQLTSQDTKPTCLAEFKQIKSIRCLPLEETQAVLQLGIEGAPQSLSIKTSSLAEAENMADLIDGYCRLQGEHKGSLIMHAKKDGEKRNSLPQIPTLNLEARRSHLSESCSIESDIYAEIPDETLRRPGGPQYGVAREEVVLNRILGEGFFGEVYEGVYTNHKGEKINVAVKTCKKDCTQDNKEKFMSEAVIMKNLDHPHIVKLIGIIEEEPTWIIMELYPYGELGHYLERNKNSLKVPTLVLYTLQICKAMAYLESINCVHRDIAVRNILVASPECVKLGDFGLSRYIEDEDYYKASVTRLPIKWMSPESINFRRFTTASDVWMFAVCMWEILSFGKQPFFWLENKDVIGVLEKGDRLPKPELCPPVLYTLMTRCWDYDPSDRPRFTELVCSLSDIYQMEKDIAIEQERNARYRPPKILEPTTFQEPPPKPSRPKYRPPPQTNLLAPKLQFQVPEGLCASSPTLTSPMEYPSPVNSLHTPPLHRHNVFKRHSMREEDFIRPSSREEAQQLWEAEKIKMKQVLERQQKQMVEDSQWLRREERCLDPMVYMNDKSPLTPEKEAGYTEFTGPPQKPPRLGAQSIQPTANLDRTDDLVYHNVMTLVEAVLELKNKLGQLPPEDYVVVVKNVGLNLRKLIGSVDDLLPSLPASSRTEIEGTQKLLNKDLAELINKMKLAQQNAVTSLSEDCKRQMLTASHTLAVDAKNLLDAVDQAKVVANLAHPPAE
For test [11], the target named is T3, Protein-tyrosine kinase 2-beta. The description is as §3. It counts as cell-based. A digest of the protocol:
as §1

For test [12], the target named is T4, Tyrosine-protein kinase JAK3 (Homo sapiens, UniProt P52333).
T4 sequence (P52333 whole entry): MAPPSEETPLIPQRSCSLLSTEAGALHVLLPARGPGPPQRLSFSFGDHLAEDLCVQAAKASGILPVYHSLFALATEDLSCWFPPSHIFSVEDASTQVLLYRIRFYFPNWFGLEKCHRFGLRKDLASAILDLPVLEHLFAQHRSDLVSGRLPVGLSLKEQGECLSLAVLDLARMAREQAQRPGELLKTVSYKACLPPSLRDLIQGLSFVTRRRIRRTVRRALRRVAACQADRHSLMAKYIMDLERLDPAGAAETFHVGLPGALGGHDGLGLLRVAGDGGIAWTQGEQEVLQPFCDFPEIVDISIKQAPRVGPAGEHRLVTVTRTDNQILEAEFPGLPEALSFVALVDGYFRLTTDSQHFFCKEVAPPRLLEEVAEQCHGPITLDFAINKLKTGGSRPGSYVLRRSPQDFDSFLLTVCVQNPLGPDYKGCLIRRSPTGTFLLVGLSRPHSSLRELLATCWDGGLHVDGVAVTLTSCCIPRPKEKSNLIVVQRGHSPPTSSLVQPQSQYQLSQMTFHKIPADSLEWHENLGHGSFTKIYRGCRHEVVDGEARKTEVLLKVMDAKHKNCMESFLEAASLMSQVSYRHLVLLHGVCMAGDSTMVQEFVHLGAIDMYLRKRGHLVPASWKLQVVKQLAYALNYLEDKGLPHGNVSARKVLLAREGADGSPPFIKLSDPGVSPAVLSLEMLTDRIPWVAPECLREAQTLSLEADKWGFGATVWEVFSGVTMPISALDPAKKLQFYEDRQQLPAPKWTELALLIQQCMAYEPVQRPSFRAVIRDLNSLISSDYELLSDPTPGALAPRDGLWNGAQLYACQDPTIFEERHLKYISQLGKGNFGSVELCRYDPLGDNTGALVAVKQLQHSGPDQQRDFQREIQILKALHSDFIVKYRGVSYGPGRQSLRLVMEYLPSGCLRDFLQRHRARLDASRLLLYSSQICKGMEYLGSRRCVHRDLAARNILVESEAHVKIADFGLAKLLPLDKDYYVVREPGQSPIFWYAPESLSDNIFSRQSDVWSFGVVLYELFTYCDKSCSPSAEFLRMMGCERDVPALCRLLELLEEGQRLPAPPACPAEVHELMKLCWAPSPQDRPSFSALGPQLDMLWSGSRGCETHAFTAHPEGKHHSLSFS
Put plainly: Inhibition of Jak3.

The target in test [13] is Interferon-induced, double-stranded RNA-activated protein kinase (Homo sapiens, UniProt P19525). The experiment in a line: Inhibition of PKR.
Sequence of Interferon-induced, double-stranded RNA-activated protein kinase (P19525 whole entry): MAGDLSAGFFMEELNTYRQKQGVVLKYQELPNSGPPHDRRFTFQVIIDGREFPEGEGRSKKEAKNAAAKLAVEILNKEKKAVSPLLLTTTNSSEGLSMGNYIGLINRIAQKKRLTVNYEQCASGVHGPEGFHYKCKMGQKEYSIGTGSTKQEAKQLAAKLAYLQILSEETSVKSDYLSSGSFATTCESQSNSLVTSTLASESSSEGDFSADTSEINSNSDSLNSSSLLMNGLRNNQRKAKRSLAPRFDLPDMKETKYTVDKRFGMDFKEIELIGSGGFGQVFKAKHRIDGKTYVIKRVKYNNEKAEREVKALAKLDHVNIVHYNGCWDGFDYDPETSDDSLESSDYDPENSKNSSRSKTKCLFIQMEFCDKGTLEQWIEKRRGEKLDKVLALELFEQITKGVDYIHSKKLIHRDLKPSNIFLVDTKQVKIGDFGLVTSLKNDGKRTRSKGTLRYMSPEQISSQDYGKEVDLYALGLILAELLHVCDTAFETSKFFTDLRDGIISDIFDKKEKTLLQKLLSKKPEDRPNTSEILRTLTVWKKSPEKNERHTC
The target of test [14] is Tyrosine-protein kinase JAK1 (Homo sapiens, UniProt P23458). The experiment in a line: Inhibition of Jak1.
Sequence of Tyrosine-protein kinase JAK1 (P23458 whole entry): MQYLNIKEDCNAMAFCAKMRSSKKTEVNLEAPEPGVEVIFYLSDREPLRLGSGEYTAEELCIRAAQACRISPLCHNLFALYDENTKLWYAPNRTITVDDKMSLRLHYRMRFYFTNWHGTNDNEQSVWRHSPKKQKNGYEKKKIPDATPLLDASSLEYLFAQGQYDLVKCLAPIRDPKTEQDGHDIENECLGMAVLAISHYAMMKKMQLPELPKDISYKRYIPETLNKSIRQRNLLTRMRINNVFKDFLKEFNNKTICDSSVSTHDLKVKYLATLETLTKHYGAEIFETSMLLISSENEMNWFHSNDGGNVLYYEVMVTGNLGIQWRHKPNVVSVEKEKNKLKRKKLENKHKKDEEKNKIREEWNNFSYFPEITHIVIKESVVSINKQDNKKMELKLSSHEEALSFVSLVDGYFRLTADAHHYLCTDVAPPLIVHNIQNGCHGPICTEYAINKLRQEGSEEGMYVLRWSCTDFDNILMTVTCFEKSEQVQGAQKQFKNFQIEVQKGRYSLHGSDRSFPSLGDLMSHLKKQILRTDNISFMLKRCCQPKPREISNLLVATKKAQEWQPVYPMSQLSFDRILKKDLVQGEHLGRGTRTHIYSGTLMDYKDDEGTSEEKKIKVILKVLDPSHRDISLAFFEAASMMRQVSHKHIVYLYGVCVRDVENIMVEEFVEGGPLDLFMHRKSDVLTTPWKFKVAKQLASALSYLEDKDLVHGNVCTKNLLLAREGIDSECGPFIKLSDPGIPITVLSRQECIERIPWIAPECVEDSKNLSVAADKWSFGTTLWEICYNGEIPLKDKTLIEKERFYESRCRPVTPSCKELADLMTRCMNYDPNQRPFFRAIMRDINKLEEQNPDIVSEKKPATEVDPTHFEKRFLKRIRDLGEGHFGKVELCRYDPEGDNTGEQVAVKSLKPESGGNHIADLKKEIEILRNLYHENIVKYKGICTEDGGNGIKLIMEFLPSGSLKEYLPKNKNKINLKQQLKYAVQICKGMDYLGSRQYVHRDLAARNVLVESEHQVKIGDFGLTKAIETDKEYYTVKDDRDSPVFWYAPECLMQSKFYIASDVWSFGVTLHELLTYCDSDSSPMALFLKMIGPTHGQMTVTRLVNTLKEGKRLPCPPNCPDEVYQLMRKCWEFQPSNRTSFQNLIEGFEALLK

We go through nine molecules from ChEMBL document CHEMBL1155349, “Identification of small molecule inhibitors of proline-rich tyrosine kinase 2 (Pyk2) with osteogenic activity in osteoblast cells” (Bioorg Med Chem Lett, 2009).

Some results are limits rather than exact numbers.

Sequence of Focal adhesion kinase 1 (Q05397 whole entry): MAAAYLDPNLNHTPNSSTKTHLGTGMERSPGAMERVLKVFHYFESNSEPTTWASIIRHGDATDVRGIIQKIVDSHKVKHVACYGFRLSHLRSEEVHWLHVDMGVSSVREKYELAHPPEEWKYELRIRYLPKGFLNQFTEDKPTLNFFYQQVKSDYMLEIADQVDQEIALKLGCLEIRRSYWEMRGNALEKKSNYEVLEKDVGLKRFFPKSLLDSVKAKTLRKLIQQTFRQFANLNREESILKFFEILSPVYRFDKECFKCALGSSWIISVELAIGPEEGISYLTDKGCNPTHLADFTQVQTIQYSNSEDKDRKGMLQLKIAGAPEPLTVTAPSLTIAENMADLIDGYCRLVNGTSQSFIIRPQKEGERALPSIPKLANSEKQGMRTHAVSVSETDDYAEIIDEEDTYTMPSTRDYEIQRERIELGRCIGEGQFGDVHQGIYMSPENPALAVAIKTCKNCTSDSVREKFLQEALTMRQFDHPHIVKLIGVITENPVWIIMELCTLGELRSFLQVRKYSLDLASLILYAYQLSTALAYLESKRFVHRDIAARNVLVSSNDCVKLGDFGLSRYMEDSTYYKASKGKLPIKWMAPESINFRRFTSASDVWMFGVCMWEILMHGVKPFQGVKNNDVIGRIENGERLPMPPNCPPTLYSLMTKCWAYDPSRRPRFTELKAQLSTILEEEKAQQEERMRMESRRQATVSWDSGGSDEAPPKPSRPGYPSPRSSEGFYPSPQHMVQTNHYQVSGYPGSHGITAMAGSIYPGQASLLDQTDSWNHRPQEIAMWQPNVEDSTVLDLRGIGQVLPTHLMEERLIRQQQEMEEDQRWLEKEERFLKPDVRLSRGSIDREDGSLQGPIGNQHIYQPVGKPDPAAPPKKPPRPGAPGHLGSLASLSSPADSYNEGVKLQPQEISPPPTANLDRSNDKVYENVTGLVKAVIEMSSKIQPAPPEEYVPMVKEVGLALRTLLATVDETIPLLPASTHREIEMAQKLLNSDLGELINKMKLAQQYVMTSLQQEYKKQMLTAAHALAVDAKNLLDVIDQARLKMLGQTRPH
T3 sequence (Q9QVP9 whole entry): as the sequence (Q9QVP9 whole entry, looked up) above
T1 sequence (Q14289 whole entry): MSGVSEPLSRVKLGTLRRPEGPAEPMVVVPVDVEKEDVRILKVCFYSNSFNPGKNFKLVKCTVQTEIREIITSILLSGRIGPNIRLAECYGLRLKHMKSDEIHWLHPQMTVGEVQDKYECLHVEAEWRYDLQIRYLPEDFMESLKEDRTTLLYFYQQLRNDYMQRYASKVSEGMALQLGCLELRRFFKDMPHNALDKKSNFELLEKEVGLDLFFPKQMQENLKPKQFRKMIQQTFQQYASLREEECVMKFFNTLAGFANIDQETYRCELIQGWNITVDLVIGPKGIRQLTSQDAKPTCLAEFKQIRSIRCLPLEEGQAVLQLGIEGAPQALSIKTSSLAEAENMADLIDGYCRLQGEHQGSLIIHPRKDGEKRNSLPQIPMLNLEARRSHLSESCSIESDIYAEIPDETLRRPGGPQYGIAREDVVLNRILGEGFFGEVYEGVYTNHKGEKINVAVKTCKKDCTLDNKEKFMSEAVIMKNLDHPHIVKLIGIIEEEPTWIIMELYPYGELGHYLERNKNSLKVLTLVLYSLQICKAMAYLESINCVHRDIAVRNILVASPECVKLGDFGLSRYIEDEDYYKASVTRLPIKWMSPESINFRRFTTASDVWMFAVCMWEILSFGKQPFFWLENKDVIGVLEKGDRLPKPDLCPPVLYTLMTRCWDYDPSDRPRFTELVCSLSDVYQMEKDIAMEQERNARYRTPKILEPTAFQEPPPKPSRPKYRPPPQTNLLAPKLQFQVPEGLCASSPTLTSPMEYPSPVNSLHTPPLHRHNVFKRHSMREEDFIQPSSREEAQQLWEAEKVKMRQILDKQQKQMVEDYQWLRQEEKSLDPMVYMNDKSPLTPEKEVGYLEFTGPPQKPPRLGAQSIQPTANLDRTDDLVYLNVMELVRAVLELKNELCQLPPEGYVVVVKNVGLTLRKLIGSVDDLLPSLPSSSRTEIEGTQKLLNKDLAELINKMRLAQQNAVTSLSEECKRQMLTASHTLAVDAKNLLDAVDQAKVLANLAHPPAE

On to `COc1cc2nccc(Oc3ccc(NC(=O)c4c(N5CCN(C)CC5)ccn(-c5ccccc5)c4=O)nc3)c2cc1OC`, for which the 50% inhibitory concentration (IC50) (commonly the concentration that gives 50% inhibition) against Focal adhesion kinase 1 was above 125 µM.
In turn, `COc1ccc2c(Oc3ccc(NC(=O)c4cc(-c5cccnc5)cn(-c5ccccc5)c4=O)nc3)ccnc2c1` registered an IC50 on Focal adhesion kinase 1 above 125 µM.
As for `COc1cc2nccc(Oc3ccc(NC(=O)c4c(N(C)C)ccn(-c5ccccc5)c4=O)nc3)c2cc1OC`, the IC50 on Focal adhesion kinase 1 was above 125 µM.
Regarding `CNc1ccn(-c2ccccc2)c(=O)c1C(=O)Nc1ccc(Oc2ccnc3cc(OC)c(OC)cc23)cn1`, the IC50 in test [1] was 35 nM; in test [2], above 1000 nM; in test [3] it was above 1000 nM; in [7] it was 110 nM; in [8] it was above 1000 nM; in test [9] it was above 1000 nM. Besides, the half-inhibitory concentration (IC50) was 17 µM against Focal adhesion kinase 1, above 1000 nM in [12], above 1000 nM in test [13] and above 1000 nM in test [14]. Further, the Activity entry in test [4], in [5] and in test [10] was “Dose-dependent effect” each time. Further, the EC50 in test [6] and in test [11] was 10 nM throughout.
`COCCNc1ccn(-c2ccccc2)c(=O)c1C(=O)Nc1ccc(Oc2ccnc3cc(OC)ccc23)cn1`: on Focal adhesion kinase 1, the IC50 was above 125 µM.
`COc1cc2nccc(Oc3ccc(NC(=O)c4cc(-c5cccnc5)cn(-c5ccccc5)c4=O)nc3)c2cc1OC` displayed an IC50 at Focal adhesion kinase 1 above 125 µM.
Consider `CNc1ccn(Cc2ccccc2)c(=O)c1C(=O)Nc1ccc(Oc2ccnc3cc(OC)c(OC)cc23)cn1`, for which, at Focal adhesion kinase 1, the IC50 is above 125 µM.
As for `COc1cc2nccc(Oc3ccc(NC(=O)c4cc(-c5cccs5)cn(-c5ccccc5)c4=O)nc3)c2cc1OC`, the Activity result in [4], in test [5] and in [10] was “Dose-dependent effect” each time. Besides, the 50% effective concentration (EC50) in [6] and in test [11] was 10 nM each time. The molecule also registered a concentration for half-maximal inhibition (IC50) on Focal adhesion kinase 1 above 125 µM.
The molecule `COc1ccc2c(Oc3ccc(NC(=O)c4cc(-c5cnccn5)cn(-c5ccccc5)c4=O)nc3)ccnc2c1` yielded an IC50 against Focal adhesion kinase 1 above 125 µM.
